Experimental data: article PMC5593162 (Clinical and Translational Science, 2017)
Like-named read-outs stand apart in the source and are kept apart here.

How the values were obtained:
[1] = ref previous studies; cited from earlier work
[2] = assay type: in vivo, healthy adult subjects (human)
How it was run: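 Open-label, fixed-sequence, three periods, ≥10-day washouts, overnight-fasted. Single oral inhibitor FDC (50 mg/100 mg) given alone, after H2-antagonist 20 mg orally ~10 h and 2 h before, or ~2 h after PPI 40 mg on day 5 of 5 daily doses. Plasma sampled predose to 96 h; LC-MS/MS. Noncompartmental; t½ = ln2/λz; GMRs via mixed-effects model on log values.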

[3] = cited from earlier work

C24 GMR ([2]; GZR, EBR/GZR FDC + FAM / EBR/GZR FDC)	C24 GMR ([2]; GZR, EBR/GZR FDC + PAN / EBR/GZR FDC)	Structure (SMILES)	apparent terminal half-life (t½) [1] [h]	time to maximum drug concentration (tmax) [1] [h]	tmax, median ([2]; EBR in plasma, EBR/GZR FDC + FAM 20 mg given 10 h and 2 h before) [h]	C24 GMR ([2]; EBR, EBR/GZR FDC + FAM / EBR/GZR FDC)	C24 GMR ([2]; EBR, EBR/GZR FDC + PAN / EBR/GZR FDC)	Tmax ([2]; human, plasma, po, 100 mg) [h]	half-life ([2]; human, plasma, po, 100 mg) [h]	solubility versus stomach pH [3]
		COC(=O)N[C@H](C(=O)N1CCC[C@H]1c1nc(-c2ccc3c(c2)O[C@@H](c2ccccc2)n2c-3cc3cc(-c4c[nH]c([C@@H]5CCCN5C(=O)[C@@H](NC(=O)OC)C(C)C)n4)ccc32)c[nH]1)C(C)C [EBR, elbasvir]	~20	2 to 4	3.50	1.03	1.03	3.5	19.3	
1.12	1.17	C=C[C@@H]1C[C@]1(NC(=O)[C@@H]1C[C@@H]2CN1C(=O)[C@H](C(C)(C)C)NC(=O)O[C@@H]1C[C@H]1CCCCCc1nc3ccc(OC)cc3nc1O2)C(=O)NS(=O)(=O)C1CC1 [GZR, grazoprevir]	~20	2 to 4					33.8	
		COC(=O)N[C@H](C(=O)N1CC2(CC2)C[C@H]1c1ncc(-c2ccc3c(c2)C(F)(F)c2cc(-c4ccc5nc([C@@H]6[C@H]7CC[C@H](C7)N6C(=O)[C@@H](NC(=O)OC)C(C)C)[nH]c5c4)ccc2-3)[nH]1)C(C)C [ledipasvir]								decrease as stomach pH increases
		COC[C@H]1C[C@@H](c2ncc(-c3ccc4c(c3)COc3cc5c(ccc6nc([C@@H]7CC[C@H](C)N7C(=O)[C@@H](NC(=O)OC)C(C)C)[nH]c65)cc3-4)[nH]2)N(C(=O)[C@H](NC(=O)OC)c2ccccc2)C1 [velpatasvir]								decrease as stomach pH increases
